Measurements: ChEMBL document CHEMBL2429753, “Synthesis and chemical and biological comparison of nitroxyl- and nitric oxide-releasing diazeniumdiolate-based aspirin derivatives” (J Med Chem, 2013)
The source made the active and inactive calls. The calls are words filed in the database; no cut-off is given here.

Columns and labels:
[1] = Half life of the compound; assay type: physicochemical
A549 [2] = assay: Cytotoxicity against human A549 cells after 48 hrs by MTT assay; assay type: functional, cell-based; conditions: A549, 48 h
How it was run: (§1)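 A549 cells in RPMI 1640 with 10% FBS, and HUVECs in endothelial growth medium, both at 37°C in 5% CO2. Seeded at 8,000-10,000 per well, grown overnight, then exposed to 0-200 μM for 48 h. MTT (10 μL of 2 mg/mL) added for 1 h at 37°C, formazan dissolved in DMSO and read at 550 nm. n = 3 for A549, n = 1 for HUVEC, each at least in triplicate.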

[3] = biological target: T1, Prostaglandin G/H synthase 2 (Homo sapiens) (UniProt P35354); assay: Inhibition of COX-2 mediated PGE2 production in human A549 cells at 25 to 50 uM after 24 hrs by EIA; assay type: cell-based
T1 sequence (whole entry): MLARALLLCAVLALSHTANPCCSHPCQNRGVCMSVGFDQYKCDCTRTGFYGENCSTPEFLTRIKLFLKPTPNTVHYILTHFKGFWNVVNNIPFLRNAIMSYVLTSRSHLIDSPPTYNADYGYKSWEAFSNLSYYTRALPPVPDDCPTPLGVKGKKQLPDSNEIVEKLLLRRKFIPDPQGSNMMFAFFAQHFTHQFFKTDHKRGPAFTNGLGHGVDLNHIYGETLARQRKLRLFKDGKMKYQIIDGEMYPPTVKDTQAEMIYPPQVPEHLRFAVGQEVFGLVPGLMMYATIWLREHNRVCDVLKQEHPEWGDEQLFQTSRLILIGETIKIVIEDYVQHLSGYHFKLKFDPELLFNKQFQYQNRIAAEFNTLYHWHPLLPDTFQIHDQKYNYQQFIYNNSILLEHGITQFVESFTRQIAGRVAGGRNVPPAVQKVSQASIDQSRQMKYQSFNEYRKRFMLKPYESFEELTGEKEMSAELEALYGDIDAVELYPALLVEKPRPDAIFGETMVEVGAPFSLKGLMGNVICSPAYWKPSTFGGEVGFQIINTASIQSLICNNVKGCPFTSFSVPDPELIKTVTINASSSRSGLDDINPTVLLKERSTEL
How it was run: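 A549 cells seeded at 50,000 per well and grown 12 h, then treated with 25 or 50 μM (0.1% DMSO) for 24 h at 37°C. PGE2 in the supernatant measured by competitive AChE-tracer EIA: overnight incubation at 4°C, Ellman's reagent development, […]. Run in triplicate.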

Serum = assay: Drug metabolism in fetal bovine serum by HPLC analysis; assay type: ADME, cell-free, Bos taurus; conditions: cattle
[4] = Drug metabolism in guinea pig serum assessed as aspirin formation at 100 uM after 5 mins by HPLC analysis; assay type: ADME, cell-free, Cavia porcellus
How it was run: (§2)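 Compound added at 100 μM final to 0.1 M phosphate buffer, pH 7.4, with 50 μM DTPA and 2% guinea pig serum, preheated to 37°C. Reaction followed over time by reversed-phase C18 HPLC with a water/acetonitrile gradient containing 0.1% formic acid. Products identified by co-elution with authentic standards.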

[5] = Cardioprotective effect in mouse cardiomyocytes assessed as myocyte contractility measured as sarcomere shortening at 500 uM relative to control; assay type: functional, cell-based; conditions: Cardiomyocyte
How it was run: (§3)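 Ventricular myocytes from wild-type mice aged 2-4 months, anesthetized with ip pentobarbital 100 mg/kg, superfused with compound at 500 μM. Sarcomere shortening imaged under 0.5 Hz field stimulation and length tracked by real-time Fourier transform. Relaxation taken as time from peak shortening to 50% relaxation. Ca2+ transients read by confocal microscopy after fluo-4/AM loading (20 μM, 30 min). n = 12 cells.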

Rattus norvegicus [6] = assay: Antiinflammatory activity in po dosed Sprague-Dawley rat assessed as inhibition of carrageenan-induced paw edema administered 1 hr prior to carrageenan challenge measured after 3 hrs; assay type: functional; conditions: read-out: ID50 (the source's name)
How it was run: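 Rats 160-180 g (n = 3) given compound by gavage at 0.8 mmol/kg, suspended in 1% methyl cellulose in water; controls received vehicle. After 1 h, 100 μL of 1% carrageenan in 0.9% NaCl injected into the right hind paw. Paw volume read by plethysmometer at 0 and 3 h. ID50 taken from dose-response curves as the dose halving the control inflammatory response.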

[7] = Cardioprotective effect in mouse cardiomyocytes assessed as increase in whole calcium transient at 500 uM by confocal laser scanning microscopy relative to control; assay type: functional, cell-based; conditions: Cardiomyocyte; how it was run: as §3
[8] = Stability in mouse cardiomyocytes after 20 to 30 mins; assay type: ADME, cell-based; conditions: cardiomyocyte
[9] = Drug metabolism of the compound in PBS buffer assessed as formaldehyde formation at pH 10 by NMR spectroscopy; assay type: physicochemical
[10] = Prodrug activation in guinea pig serum assessed as HNO release at 100 uM at pH > 6 by electrochemical detection method; parameters: species or system Cavia porcellus
How it was run: (§4)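 NO electrode equilibrated at room temperature in buffer of the chosen pH containing 50 μM DTPA and 2% guinea pig serum. Compound added at 100 μM (0.1% DMSO) and maximum current recorded; triplicate additions. HNO measured indirectly after adding 1 mM ferricyanide to oxidize it to NO. Mean ± SD, n = 3.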

HUVEC = assay: Cytotoxicity against human HUVEC cells up to 100 uM after 48 hrs by MTT assay; assay type: cell-based; how it was run: as §1
[11] = Drug metabolism of the compound in PBS buffer assessed as salicylate formation at pH 10 by NMR spectroscopy; assay type: physicochemical
[12] = Half life of the compound at pH 7.4 in presence of guinea pig serum; assay type: physicochemical
[13] = Prodrug conversion in guinea pig serum assessed as conversion of MbO2 to metMb at 100 uM by spectrophotometry; assay type: ADME, Cavia porcellus; conditions: 50 or 250 µM, in the assay text read “at 50 or 250 uM” for “at 100 uM”
How it was run: (§5)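 MbO2 (50 μM) exposed to compound at 37°C in pH 7.4 buffer (50 μM DTPA), with or without 2% guinea pig serum and with or without 1 mM GSH. Formation of metMb followed spectrally at 30-900 s intervals for 800 s to 6 h. MbO2 autoxidation monitored separately every 600 s over 12 h. n = 3.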

[14] = Half life of the compound at pH 7.4; assay type: physicochemical
[15] = Drug metabolism of the compound in PBS buffer assessed as isopropanol formation at pH 10 by NMR spectroscopy; assay type: physicochemical
[16] = Drug metabolism in guinea pig serum assessed as NONO-salicylate formation at 100 uM after 5 mins by HPLC analysis; assay type: ADME, cell-free, Cavia porcellus; how it was run: as §2
[17] = biological target: Glyceraldehyde-3-phosphate dehydrogenase (Homo sapiens) (UniProt P04406); assay: Inhibition of GAPDH in human A549 cells at 100 uM after 1 hr by fluorescence assay; assay type: cell-based
Glyceraldehyde-3-phosphate dehydrogenase (Homo sapiens), sequence (P04406 2-335 limits assumed): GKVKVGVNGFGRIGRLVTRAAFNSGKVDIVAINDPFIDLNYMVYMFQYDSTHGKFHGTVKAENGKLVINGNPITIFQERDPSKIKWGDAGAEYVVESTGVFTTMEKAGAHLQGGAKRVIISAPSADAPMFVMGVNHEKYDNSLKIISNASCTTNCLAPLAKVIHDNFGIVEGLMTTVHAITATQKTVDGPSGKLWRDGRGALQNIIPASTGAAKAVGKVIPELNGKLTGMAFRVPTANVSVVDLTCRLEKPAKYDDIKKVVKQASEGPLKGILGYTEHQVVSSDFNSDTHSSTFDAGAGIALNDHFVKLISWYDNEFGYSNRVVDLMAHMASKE
How it was run: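 A549 cells seeded at 30,000 per well, grown overnight and treated with 100 μM for 1 h at 37°C. Cells lysed 20 min at 4°C in KAlert buffer. Lysate mixed with KAlert mastermix and GAPDH activity read as fluorescence at 570 nm (excitation 540 nm). Mean ± SD of triplicate; one-way ANOVA against control.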

[18] = Prodrug activation in guinea pig serum assessed as HNO release at 100 uM at pH < 6 by electrochemical detection method; parameters: species or system Cavia porcellus; how it was run: as §4
[19] = Cardioprotective effect in mouse cardiomyocytes assessed as reduction in time required for half relaxation from peak shortening at 500 uM relative to control; assay type: functional, cell-based; parameters: scale not given: the % may be the effect or the level left; conditions: Cardiomyocyte; how it was run: as §3
[20] = Drug metabolism of the compound in PBS buffer assessed as salicylate formation at pH 7.4; assay type: physicochemical
[21] = Drug metabolism of the compound in PBS buffer assessed as acetate formation at pH 10 by NMR spectroscopy; assay type: physicochemical
A549 [22] = assay: Cellular uptake in human A549 cells assessed as HNO/NO release at 10 uM by fluorescence asay; assay type: ADME, cell-based; conditions: a549, 10 µM
How it was run: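 A549 cells seeded at 60,000 per well and grown 4 h, then loaded with 10 μM DAF-FM diacetate in PBS for 75 min at 37°C and washed three times. Compound added at 10 μM final (prodrugs from DMSO stock, ionic NONOates from 10 mM NaOH stock). Fluorescence at 535 nm (excitation 485 nm) followed over time at 37°C. n = 2, six replicates per plate.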

Rattus norvegicus [23] = assay: Toxicity in Sprague-Dawley rat assessed as stomach ulcer at 1.38 mmol/kg, po after 6 hrs relative to aspirin; assay type: organism-based; conditions: in vivo
How it was run: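 Rats fasted 24 h with water allowed, then dosed orally at 1.38 mmol/kg in 1% methylcellulose vehicle; controls received vehicle. Killed by CO2 at 6 h. Stomachs examined under a magnifying glass and ulcers scored by number and size (1 mm = 1; 1-2 mm = 2; >2 mm = length in mm). Ulcer index = total ulcer length per stomach averaged over animals (n = 4).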

[24] = Prodrug conversion of the compound assessed as conversion of MbO2 to metMb at 250 uM by spectrophotometry; assay type: ADME; how it was run: as §5
[25] = Drug metabolism in guinea pig serum assessed as NONO-salicylate formation at 100 uM after 40 mins by HPLC analysis; assay type: ADME, cell-free, Cavia porcellus; how it was run: as §2
[26] = Drug metabolism of the compound in PBS buffer at pH 10 after 90 mins by NMR spectroscopy; assay type: physicochemical; conditions: pH 10, 1.5 h
[27] = Drug metabolism of the compound in PBS buffer assessed as aspirin formation; assay type: physicochemical
[28] = Drug metabolism of the compound in PBS buffer assessed as accumulation of DEA/NO at pH 10 by NMR spectroscopy; assay type: physicochemical
[29] = Drug metabolism of the compound in PBS buffer assessed as aspirin formation at pH 10 by NMR spectroscopy; assay type: physicochemical
[30] = Drug metabolism of the compound in PBS buffer assessed as accumulation of DEA/NO at pH 10 after 10 mins by NMR spectroscopy; assay type: physicochemical; conditions: pH 10, 10 min
[31] = Prodrug conversion in guinea pig serum assessed as conversion of MbO2 to metMb at 50 uM by spectrophotometr; assay type: ADME, Cavia porcellus; how it was run: as §5
[32] = Drug metabolism of the compound in guinea pig serum assessed as aspirin formation at 100 uM after 40 mins by HPLC analysis; assay type: ADME, cell-free, Cavia porcellus; how it was run: as §2

SMILES: CCN(CC)/[N+]([O-])=N/[O-].[Na+]
- half-life [1]: 2.5 min

SMILES: CC(=O)Oc1ccccc1C(=O)OCO/N=[N+](\[O-])NC(C)C
- IC50 (A549 [2]): 90 µM
- inhibition [3]: Active
- Drug metabolism (Serum): Active
- Drug metabolism [4]: Active
- Activity [5]: 201%
- ED50 (Rattus norvegicus [6]): 121 mg/kg
- Activity [7]: 24%
- Stability [8]: Stable
- Drug metabolism [9]: Active
- Drug metabolism [10]: Active
- Activity (HUVEC): Non-toxic
- Drug metabolism [11]: Active
- half-life [12]: 18 min
- Drug metabolism [13]: Active
- half-life [14]: 7.5 h
- Drug metabolism [15]: Active
- Drug metabolism [16]: Active
- inhibition [17]: Active
- Drug metabolism [18]: Not Active
- Activity [19]: 17%
- Drug metabolism [20]: Active
- Drug metabolism [21]: Active
- Drug uptake (A549 [22]): Active
- UI (Rattus norvegicus [23]): 3.3
- Drug metabolism [24]: Active

SMILES: CCN(CC)/[N+]([O-])=N/OCOC(=O)c1ccccc1O
- Drug metabolism [25]: Not Active

SMILES: CCN(CC)/[N+]([O-])=N/OCOC(=O)c1ccccc1OC(C)=O
- Drug metabolism [26]: Not Active
- IC50 (A549 [2]): 135 µM
- Drug metabolism [27]: Active
- Drug metabolism [4]: Active
- ED50 (Rattus norvegicus [6]): 169 mg/kg
- Drug metabolism [28]: Active
- Drug metabolism [29]: Active
- Drug metabolism [10]: Not Active
- Activity (HUVEC): Non-toxic
- Drug metabolism [11]: Active
- half-life [12]: 13 min
- Drug metabolism [30]: Active
- half-life [14]: 36 h
- Drug metabolism [16]: Active
- Drug metabolism [18]: Not Active
- Drug metabolism [31]: Active
- Drug uptake (A549 [22]): Active
- UI (Rattus norvegicus [23]): 0
- Drug metabolism [24]: Active

SMILES: CC(C)N/[N+]([O-])=N/OCOC(=O)c1ccccc1O
- Drug metabolism [32]: Active

SMILES: CC(=O)Oc1ccccc1C(=O)O [ASPIRIN]
- ED50 (Rattus norvegicus [6]): 129 mg/kg

SMILES: CC(C)N[N+]([O-])=N[O-].[Na+]
- half-life [1]: 5.7 min
